Data: ChEMBL document CHEMBL2434904, “Novel N-methylsulfonamide and retro-N-methylsulfonamide derivatives as 17β-hydroxysteroid dehydrogenase type 2 (17β-HSD2) inhibitors with good ADME-related physicochemical parameters” (Eur J Med Chem, 2013)

Key:
[1] = Partition coefficient, log P of the compound; assay type: physicochemical; conditions: octanol/water
Outline: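 Experimental log P was measured on a SiriusT3 instrument. Calculated log P came from the GALAS method, which predicts from structurally similar molecules with known experimental data.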

Homo sapiens = organism: Homo sapiens; test: Selectivity factor, ratio of IC50 for human placenta 17beta-HSD1 cytosolic fraction to IC50 for human placenta 17beta-HSD2 microsomal fraction
Outline: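 Selectivity factor is IC50(17β-HSD1, placental cytosolic, E1/NADH assay) divided by IC50(17β-HSD2, placental microsomal, E2/NAD⁺ assay). Both come from radiolabeled-substrate conversion assays at 37 °C with 500 nM substrate.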

[2] = target: T1, 17-beta-hydroxysteroid dehydrogenase type 2 (Homo sapiens) (UniProt P37059); test: Inhibition of human placenta 17beta-HSD2 microsomal fraction using unlabeled, [2,4,6,7-3H]-estradiol as substrate at 1 uM after 20 mins by HPLC analysis in presence of NAD+ relative to control
T1 sequence (whole entry): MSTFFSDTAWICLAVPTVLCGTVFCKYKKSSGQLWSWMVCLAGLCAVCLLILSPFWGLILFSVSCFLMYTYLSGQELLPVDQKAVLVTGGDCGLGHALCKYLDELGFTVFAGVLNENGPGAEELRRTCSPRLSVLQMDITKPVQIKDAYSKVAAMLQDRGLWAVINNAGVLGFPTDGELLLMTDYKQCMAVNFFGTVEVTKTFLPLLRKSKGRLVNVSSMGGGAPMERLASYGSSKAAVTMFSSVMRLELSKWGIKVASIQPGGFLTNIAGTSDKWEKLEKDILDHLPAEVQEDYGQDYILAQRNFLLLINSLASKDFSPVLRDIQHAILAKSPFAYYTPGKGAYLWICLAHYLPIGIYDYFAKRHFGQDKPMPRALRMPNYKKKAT
Outline: (§1)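 17β-HSD2 came from the human placental microsomal pellet after fractional centrifugation at 1000, 10,000 and 150,000 g. It was incubated at 37 °C with NAD⁺ and inhibitor in 50 mM phosphate buffer with 20% glycerol, 1 mM EDTA and 1% DMSO final. Unlabeled plus [³H]-E2 (500 nM final) was added, and the reaction was stopped with HgCl₂ after 20 min. After ether extraction, radio-flow detection gave % conversion = E1/(E1+E2). At least three independent experiments were run.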

[3] = target: T2, 17-beta-hydroxysteroid dehydrogenase type 2 (Homo sapiens, UniProt P37059); test: Inhibition of human placenta 17beta-HSD2 microsomal fraction using unlabeled, [2,4,6,7-3H]-estradiol as substrate after 20 mins by HPLC analysis in presence of NAD+; outline: as §1
T2 sequence (P37059 whole entry): T1 sequence (whole entry)

[4] = target: T3, 17-beta-hydroxysteroid dehydrogenase type 1 (Homo sapiens, UniProt P14061); test: Inhibition of human placenta 17beta-HSD1 cytosolic fraction using unlabeled, [2,4,6,7-3H]-estrone as substrate after 10 mins by HPLC analysis in presence of NADH
T3 sequence (P14061 whole entry): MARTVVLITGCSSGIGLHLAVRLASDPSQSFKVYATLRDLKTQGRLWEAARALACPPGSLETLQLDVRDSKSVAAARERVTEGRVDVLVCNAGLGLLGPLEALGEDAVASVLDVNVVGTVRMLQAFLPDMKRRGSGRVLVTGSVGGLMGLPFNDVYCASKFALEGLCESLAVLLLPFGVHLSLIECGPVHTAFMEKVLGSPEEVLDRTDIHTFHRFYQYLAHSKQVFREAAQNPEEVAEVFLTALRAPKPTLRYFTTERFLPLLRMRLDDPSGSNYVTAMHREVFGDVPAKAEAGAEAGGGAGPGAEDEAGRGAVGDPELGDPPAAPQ

[5] = target: T4, 17-beta-hydroxysteroid dehydrogenase type 1 (Homo sapiens) (UniProt P14061); test: Inhibition of human placenta 17beta-HSD1 cytosolic fraction using unlabeled, [2,4,6,7-3H]-estrone as substrate at 1 uM after 10 mins by HPLC analysis in presence of NADH relative to control
T4 sequence (whole entry): T3 sequence (P14061 whole entry)

[6] = target: T2, 17-beta-hydroxysteroid dehydrogenase type 2; test: Inhibition of 17beta-HSD2 (unknown origin)

| SMILES | logP [1] | Ratio IC50 (Homo sapiens) | inhibition [2] [%] | IC50 [3] [nM] | IC50 [4] [nM] | inhibition [5] [%] | IC50 [6] [nM] |
| --- | --- | --- | --- | --- | --- | --- | --- |
| CN(c1cccc(O)c1)S(=O)(=O)c1cccc(-c2cccc(O)c2)c1 | 4.34 | 2 | 68 | 540 | 1310 | 42 | – |
| COc1ccc(-c2cccc(C(=O)N(C)Cc3cccc(OC)c3)c2)cc1 | – | – | – | – | – | 3 | – |
| CN1C(=O)C[C@@H](c2ccccc2F)[C@@H]1[C@@H](O)c1ccc(-c2ccccc2)cc1 | – | – | – | – | – | – | 1020 |
| CN1C(=O)C[C@@H](c2ccccc2F)[C@@H]1[C@@H](O)c1cccc(-c2ccccc2)c1 | – | – | – | – | – | – | 420 |
| COc1cccc(-c2cccc(C(=O)N(C)c3cccc(OC)c3)c2)c1 | – | > 115 | – | – | > 60000 | – | – |
| CN(c1ccc(-c2cccc(O)c2)cc1)S(=O)(=O)c1cccc(O)c1 | 3.72 | 6 | 66 | 511 | 3280 | 22 | – |
| CN(c1cccc(-c2cccc(O)c2)c1)S(=O)(=O)c1cccc(O)c1 | 4.08 | 3 | 88 | 159 | 427 | 68 | – |
